Data as given in PubChem BioAssay AID720702 (The Scripps Research Institute Molecular Screening Center, 2013).
Out of some 370,000 compounds screened, about 1,200 (0.32%) were called active. This is one part of a sample in which actives are shown more often than they occur. A number with no mark means an inactive call.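 How the source made its calls: active means inhibition above the mean of all tested compounds plus 3 SD, set per campaign (cut at about 25% in these data); inactive means the rest.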

Each compound was assayed against Tyrosyl-DNA phosphodiesterase 2 (Homo sapiens) (UniProt O95551) (assay: blockers of TDP2 phosphodiesterase activity – biochemical, epi absorbance, recombinant enzyme, primary screen (AID 720702;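 further: 0% = DMSO with enzyme and 100% = buffer with substrate but no TDP2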)). Settings: recombinant TDP2, T5PNP hydrolysis, p-nitrophenol absorbance 415 nm; at 12.8 µM; active compounds read high.
Chain of Tyrosyl-DNA phosphodiesterase 2 (Homo sapiens) (O95551 whole entry, looked up): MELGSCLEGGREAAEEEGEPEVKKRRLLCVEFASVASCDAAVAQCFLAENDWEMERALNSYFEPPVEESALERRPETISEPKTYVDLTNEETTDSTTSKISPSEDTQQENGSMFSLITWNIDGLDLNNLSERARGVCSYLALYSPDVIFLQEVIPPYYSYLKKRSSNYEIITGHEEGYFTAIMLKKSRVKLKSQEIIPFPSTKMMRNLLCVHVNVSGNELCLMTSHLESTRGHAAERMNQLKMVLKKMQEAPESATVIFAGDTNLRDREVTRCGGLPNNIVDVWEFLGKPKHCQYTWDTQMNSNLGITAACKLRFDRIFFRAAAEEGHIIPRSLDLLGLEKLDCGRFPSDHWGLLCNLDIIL
Method in brief: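 System: recombinant human TDP2 / Amount: 120 nM TDP2 per well / Also added: 5 mM T5PNP chromogenic substrate / Doses: 12.8 µM single point, 1% DMSO / Incubation: 2 h at 37 °C / Detection: p-Nitrophenol epi absorbance / Evaluation: % inhibition relative to enzyme-containing and enzyme-free wells / Repeats: singlicate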
`CCN1C(=O)c2cccc3c(S(=O)(=O)Nc4ccccc4O)ccc1c23` showed an inhibition of -2.02%. In the case of `O=C(NCc1ccccc1)[C@H]1CCCN1C(=O)[C@@H]1CCCN1C(=O)c1ccc(Cl)cc1Cl`, the inhibition was -1.81%. For `Oc1c(C=Nc2cccc3nsnc23)ccc2ccccc12`, the inhibition was 59.5% (active). In the case of `CCOC(=O)c1c(C)n(C)c2ccc(OC)c(NS(=O)(=O)CC)c12`, the inhibition was -7.66%. Compound `COC(=O)[C@]12C[C@H](CC(=O)N3CCOCC3)C(=O)N(Cc3ccc(Cl)cc3Cl)C1=C[C@H](COCc1ccccc1)O[C@@H]2C` has an inhibition of 12.9%. `COc1ccc(C(=O)OCCN2CCN(C3CN(Cc4cn(Cc5ccccc5F)nn4)S(=O)(=O)C3)CC2)cc1OC` (stereo not drawn) was tested, and the inhibition was 11.2%. `O=c1oc2ccccc2c(CNc2ccccc2)c1[N+](=O)[O-]` was tested, and the inhibition was 40.8% (active). `CC(=O)CCS(=O)(=O)c1ccc(C)c(C)c1` gave an inhibition of -9.65%. With `C=CCO/N=C(\C)c1c(O)c(C)c(-c2ccccc2)n(-c2ccccc2)c1=O` the inhibition was -4.01%. In the case of `CN1c2ccc(C=O)c3c(C=O)ccc(c23)N(C)C1(C)C`, the inhibition was 48.6% (active). `O=C(Nc1cccc2c1CCCC2)C1CCN(C(=O)NC2CCCCC2)CC1` gave an inhibition of 1.74%. For `COC(=O)C1CN(CCc2ccccc2)CCS(=O)(=O)N1Cc1ccc(F)cc1` (stereo not drawn), the inhibition was -8.99%. `NS(=O)(=O)c1ccc(CCNC(=O)c2nc(CS(=O)(=O)c3ccc(Cl)cc3)no2)cc1` was tested, and the inhibition was -7.74%. For `O=C(CCl)N(Cc1cccc([N+](=O)[O-])c1)c1cccc(Cl)c1`, the inhibition was -6.43%. For `Cc1ccc(-n2c(SCC(=O)Nc3ccc(S(=O)(=O)Nc4nccs4)cc3)nnc2-c2cccnc2)cc1`, the inhibition was -18.4%. Compound `Cc1ccc(S(=O)(=O)/N=C2\C=C(NS(=O)(=O)c3ccc(C)cc3)C(=O)c3ccccc32)cc1` has an inhibition of 4.19%. `Oc1ccc(N=Cc2sc3ccccc3c2Cl)cc1` was tested, and the inhibition was 28.4% (active). In the case of `C=CCN1C(=O)[C@H](CC(=O)N2CCN(C(=O)OCC)CC2)[C@@]2(C(=O)OCC)CCCC=C12`, the inhibition was 4.51%. In the case of `O=C(O)CCN(Cc1ccccc1)S(=O)(=O)c1c(Cl)cccc1Cl`, the inhibition was 15.2%. `CCc1ccc(-c2nn(-c3ccccc3)cc2CSC(=N)N)cc1` was tested, and the inhibition was -12%. Compound `Cc1ccsc1C(C(=O)NC1CCCCC1)N(C(=O)Cc1cccs1)C1CC1` (stereo not drawn) has an inhibition of -13.4%. `O=C(NCc1ccc(Cl)cc1)C(=O)NCC1CCCN1S(=O)(=O)c1cccs1` (stereo not drawn) was tested, and the inhibition was 6.77%. For `COC(=O)c1ccc(C2C(Oc3ccccc3C)C(=O)N2CCc2ccc(OC)c(OC)c2)cc1` (stereo not drawn), the inhibition was -12.5%. `Cc1ccc(-c2nc(CS(=O)CC(=O)N3CCN(c4ncccn4)CC3)c(C)o2)cc1` (stereo not drawn) was tested, and the inhibition was 0.23%. Work on `COc1ccccc1CN1CCN(Cc2cc(OC)c(OC)cc2OC)CC1` yielded an inhibition of 19%. `COC(=O)[C@]12C[C@H](CC(=O)NCCCN3CCCC3=O)C(=O)N(CCc3ccc(OC)c(OC)c3)C1=C[C@H](COCc1ccccc1)O[C@@H]2C` showed an inhibition of 5.78%. For `CCCCNC(=O)CCn1nc(-c2ccc(Cl)cc2)ccc1=O`, the inhibition was 29.2% (active). `CCCCC(=O)N[C@@H]1CC[C@@]23CCCN2C(=O)CCC[C@H]3[C@H]1C` showed an inhibition of -3.42%. With `CCn1c(SCC(C)=O)nc2sc3c(c2c1=O)CCCC3` the inhibition was -7.52%. In the case of `CCOc1ccc(N(CC(=O)Nc2c(C)n(C)n(-c3ccccc3)c2=O)S(=O)(=O)c2ccc(Cl)s2)cc1`, the inhibition was -6.34%. In the case of `COc1ccc(C2CC=C(C(=O)O)C(c3ccccc3F)N2S(=O)(=O)c2ccc(C)cc2)cc1OC` (stereo not drawn), the inhibition was -4.62%. `O=C(CSc1nc2sc3c(c2c(=O)n1-c1ccccc1)CCCC3)NN=Cc1ccc(OCc2ccccc2)cc1` showed an inhibition of 8.18%. For `COc1ccc(CSc2nnc(SCC(=O)Nc3ccccc3C(F)(F)F)s2)cc1`, the inhibition was -0.45%. `O=C1OC(Oc2ccc(Br)cc2)(c2ccccc2)c2ccccc21` (stereo not drawn) was tested, and the inhibition was -5.92%. In the case of `Oc1ccc(N=Cc2c(O)ccc3ccccc23)cc1`, the inhibition was 29.3% (active). Work on `Cc1cc(OCC(=O)Nc2nccs2)c2c(C)c(C)c(=O)oc2c1` yielded an inhibition of 0.03%. Compound `O=S(=O)(c1ccc2c(c1)OCCCO2)N1CCN(S(=O)(=O)c2c(F)cccc2F)CC1` has an inhibition of -13.6%. For `COCCNC(=O)c1ccc(S(=O)(=O)c2ccc(Cl)cc2)c(NC(C)=O)c1`, the inhibition was 27.5% (active). In the case of `COc1ccc(C2C(C#N)=C(N)Oc3n[nH]c(C)c32)cc1CN1CCN(c2ccc(F)cc2)CC1` (stereo not drawn), the inhibition was 2.94%. `COCCN1C=C2C(=O)C(C)(OC(=O)C3CCCC3)C(=O)C=C2C=C1c1ccsc1` (stereo not drawn) was tested, and the inhibition was 31.4% (active). With `C=CCN(Cc1ccc2c(c1)OCO2)C(C#CC1CC1)C(C)(C)C` (stereo not drawn) the inhibition was 0.99%. In the case of `CC1Cc2nc(SCC(=O)Nc3ccccc3F)n(C)c(=O)c2S1` (stereo not drawn), the inhibition was 9.78%. `CCOC(=O)c1ccc(NC(=O)C2CC(=O)Nc3nc4ccccc4n32)cc1` (stereo not drawn) gave an inhibition of -14.1%. For `CC(C)(C)NC(=O)C(c1cccnc1)N(C(=O)c1cnco1)c1ccc(C(C)(C)C)cc1` (stereo not drawn), the inhibition was 6.07%. Compound `CCOc1ccc(C(C)NC(=O)CN2C(=O)NC3(CCCCC3)C2=O)cc1OCC` (stereo not drawn) has an inhibition of -6.82%. In the case of `COc1ccccc1NC(=O)C1CCCN(c2cc(C)nc3ncnn23)C1` (stereo not drawn), the inhibition was 2.18%. With `Nn1cnnc1N/N=C/c1cc([N+](=O)[O-])c(Cl)cc1Cl` the inhibition was 39.5% (active). In the case of `O=C1C(=O)N(Cc2ccc(-c3ccsc3)cc2)c2ccc(OC(F)(F)F)cc21`, the inhibition was 3.8%. Compound `O=C1C(Cl)=C(Oc2ccccc2)C(=O)c2ccccc21` has an inhibition of 3.22%. `Cc1c(C)c(C)c(S(=O)(=O)N2CCC3(CC2)OCCO3)c(C)c1C` showed an inhibition of 5.93%. In the case of `Cc1ccc(S(=O)(=O)N(CCCN(C)C)Cc2ccc3c(c2)OCO3)cc1`, the inhibition was 3.37%. In the case of `COc1ccc2c(c1)c(=Cc1ccc(N(C)C)cc1)c1cc(-c3ccccc3)[n+](C)n12`, the inhibition was 28.4% (active). Work on `COc1ccc(C(=O)OCc2cc(=O)n3ccsc3n2)cc1F` yielded an inhibition of -6.94%. Work on `O=C1CC[C@@]23CCCN2C(=O)CCC[C@H]3[C@H]1Cc1ccccc1` yielded an inhibition of -5.11%. Compound `CCCS(=O)(=O)NC(=O)C1(C)CCN(C(=O)c2sccc2C)C1` (stereo not drawn) has an inhibition of -5.34%. With `CCOC(=O)C1CCN(C(=O)C(C)(C)NC(=O)Nc2ccccc2Cl)CC1` the inhibition was 1.3%. In the case of `O/N=C(\C[n+]1ccccc1)c1ccc(Br)cc1`, the inhibition was -4.49%. In the case of `Cc1[nH][nH]c(=O)c1C(c1ccc(-c2ccc(Cl)cc2)o1)c1c(C)[nH][nH]c1=O`, the inhibition was 30% (active). With `CC(C)c1ccc(S(=O)(=O)N2CCC3(CC2)OCCO3)cc1` the inhibition was 3.95%. Work on `Cc1ccc2nc(-c3ccc(NC(=O)CN(C)S(=O)(=O)c4ccccc4)cc3)sc2c1` yielded an inhibition of -18.6%. For `CC(=O)c1ccc(S(=O)(=O)N2CCC3(CC2)OCCO3)cc1`, the inhibition was 25.2% (active). Compound `O=C(COC(=O)CCc1c[nH]c2ccccc12)Nc1cccc(Cl)c1` has an inhibition of 9.41%. Work on `COc1ccccc1CCNC(=O)C(=O)NCCC1CCCCN1S(=O)(=O)c1cccs1` (stereo not drawn) yielded an inhibition of -2.28%. With `Cc1ccc(C(=O)Nc2c(-c3ccccc3)[nH][nH]c2=O)cc1` the inhibition was 44.4% (active). `Cc1coc2c(O)cc3c(c12)OC1(N2CCCCC2)C(=O)NCCCC31` (stereo not drawn) gave an inhibition of 24.4%. In the case of `Cc1cc(C)c(S(=O)(=O)NN=C2c3ccccc3[C@H]3Cc4csc[n+]4[C@@H]23)c(C)c1`, the inhibition was 25.7% (active). For `Cc1ccc(CCNC(=O)C2CCN(S(=O)(=O)N3CCCC3)CC2)cc1`, the inhibition was 3.54%. For `COc1cccc(OC)c1CN(C)C(=O)c1cnccc1C(F)(F)F`, the inhibition was -13.4%. `Cc1cc(C)nc(SC2CCCCC2NS(=O)(=O)c2ccc(Cl)cc2)n1` (stereo not drawn) was tested, and the inhibition was 4.56%. Compound `CCc1ccc(NC2Nc3cc(C)nn3S2)cc1` (stereo not drawn) has an inhibition of -7.9%. `Cc1nn(-c2ccccc2)c2c1C(c1ccc(F)cc1)C(C#N)=C(N)O2` (stereo not drawn) was tested, and the inhibition was 78.5% (active). `COC(=O)[C@]12C[C@H](CC(=O)N3CCOCC3)C(=O)N(Cc3ccc(Cl)cc3Cl)C1=C[C@H](C(C)C)O[C@@H]2C1CC1` was tested, and the inhibition was -1.98%. `Cc1ccc(OCCCCN2CCCCC2)c(Br)c1` was tested, and the inhibition was 5.22%. With `CCOc1c(Br)cc(/C=C2\C(=O)N(CCC#N)N=C2C)cc1OC` the inhibition was 59.9% (active). `O=C(Nc1ccccc1F)C1C2C=CC3(O2)C1C(=O)N(c1cccnc1)C3C(=O)NC1CCCCC1` (stereo not drawn) gave an inhibition of -0.47%. In the case of `O=C(NCc1ccccc1Cl)C(=O)NCC1CCCN1S(=O)(=O)c1cccs1` (stereo not drawn), the inhibition was 25.5% (active). Work on `COCCn1nnnc1C(c1ccccc1Cl)N1CCN(c2ccccc2OC)CC1` (stereo not drawn) yielded an inhibition of -10.8%. Compound `Cc1ccc(C)c(CN2CCC(CNC(=O)C3CCCN(c4ncnc5c4nc4n5CCCCC4)C3)CC2)c1` (stereo not drawn) has an inhibition of -0.02%. `CSc1nnc(-c2ccncc2)n1CCCN1CCCC1=O` showed an inhibition of 3.44%. For `CC(=O)Nc1ccc(S(=O)(=O)NC(C)C(=O)OCCOc2ccc(F)cc2)cc1` (stereo not drawn), the inhibition was 3.48%. Work on `N#Cc1ccc(C(=O)Nc2nc(-c3cccs3)c(C(=O)C(F)(F)F)s2)cc1` yielded an inhibition of -0.4%. `Cc1ccc(Cl)cc1NC(=O)CN1CCN(S(=O)(=O)N2CCOCC2)CC1` was tested, and the inhibition was 27.6% (active). Work on `O=C1CC(c2ccc3c(c2)OCO3)N=C2N(CC3CC3)C/C(=C/c3ccccc3)N12` (stereo not drawn) yielded an inhibition of 7.53%.
